OX1R antag-1: antagonists of human orexin 1 receptor; hit rate 0.43% among 330,000; CHO/OX1R cells, Fluo-8 calcium fluorescence, orexin A; AID 434989; inhibition, % at 5 µM;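 active = inhibition above its plate's threshold, mean inhibition of all tested compounds on the plate plus 3 SD, cut at about 37% in these data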;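 note: 0% = orexin A challenge wells and 100% = SB-334867-A antagonist wells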
Target sequence (O43613 whole entry, looked up): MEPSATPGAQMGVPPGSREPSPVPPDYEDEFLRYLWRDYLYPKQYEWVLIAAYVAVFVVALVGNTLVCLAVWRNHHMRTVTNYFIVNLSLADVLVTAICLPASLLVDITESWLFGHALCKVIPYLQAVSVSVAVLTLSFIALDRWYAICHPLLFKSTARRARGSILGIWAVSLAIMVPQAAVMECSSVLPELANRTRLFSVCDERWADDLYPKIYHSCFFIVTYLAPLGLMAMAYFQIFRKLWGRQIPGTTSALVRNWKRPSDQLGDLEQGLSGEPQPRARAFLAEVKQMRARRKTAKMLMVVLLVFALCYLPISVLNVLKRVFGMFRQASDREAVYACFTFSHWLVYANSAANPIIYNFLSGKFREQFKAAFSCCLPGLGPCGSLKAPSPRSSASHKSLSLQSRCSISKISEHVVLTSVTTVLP
GPR7 antag: human neuropeptides B/W receptor 1 antagonism. P48145. inhibition, % at 4.4 µM. hit rate 1.1% among 290,000. GPR7-expressing cells, fluorescence antagonist assay; in the data active = inhibition above about 16%, passing the limit was not always enough;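 note: cells stimulated with the agonist NPW; 0% = agonist with vehicle and 100% = vehicle without agonist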
TAAR1 antag: human TAAR1 antagonism; Q96RJ0; CHO RD-HGA16 TAAR1, Fluo-8 calcium fluorescence, antagonist; inhibition, % at 3 µM; hit rate 1.5% among 360,000;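 active = inhibition above a per-plate cutoff, the mean inhibition of test compounds on that plate plus 3 SD, cut at about 49% in these data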;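 note: 0% = DMSO plus EC80 beta-PEA response and 100% = DMSO alone without agonist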
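System: RD-HGA16 CHO cells with stable hTAAR1 and Gα16 | Probe or stimulus: EC80 β-phenethylamine stimulus | Dosing: 3 µM, single point | Times: Dye loading 75 min at 37 °C, then 30 min room temperature | Measured by: Fluo-8 calcium-sensitive fluorescence | Read-out basis: % inhibition of agonist calcium response | Replicates: n of 1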
OX1R antag-2: OX1R (human) antagonism; hit rate 1.8% among 330,000; OX1R-expressing cells, FRET antagonist read-out; inhibition, % at 6.6 µM; AID 485270; in the data active = inhibition mostly above about 38%, no sharp cut-off; inactive = mostly below about 40%;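 note: 0% = agonist challenge alone and 100% = reference antagonist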
TAAR1 agonist: human TAAR1 agonism | Q96RJ0 | CHO RD-HGA16 TAAR1, Fluo-8 calcium fluorescence; vehicle wells 0%, saturating PEA agonist 100% | activation, % at 3 µM | hit rate 0.99% among 360,000;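 active = activation above the mean activation of all test compounds in the run plus 3 SD, cut at about 38% in these data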
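Test system: RD-HGA16 (CHO) cells co-expressing Gα16 and hTAAR1 / Benchmarks: DMSO vehicle as 0%, PEA at EC100 as 100% / Repeats: no replicates (n 1) / Measure: % activation from peak over basal fluorescence ratio, DMSO-to-PEA scaled / Timing: 17-24 h plating, Fluo-8 75 min 37 °C, 30 min RT / Technique: kinetic Fluo-8 calcium fluorescence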
CHO parental Ca: signal in parental CHO cells, OX1R antagonist counter-screen. parental CHO-K1, ATP-induced calcium, Fluo-8 fluorescence. inhibition, % at 5.6 µM. hit rate 0.63% among 330,000;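 active = inhibition above that plate's mean sample inhibition plus 3 SD, cut at about 26% in these data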;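 note: 0% = ATP-challenged DMSO wells and 100% = DMSO wells without ATP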
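Assay system – parental CHO cells · Reagent – ATP stimulus · Detection – intracellular calcium via Fluo-8 no-wash fluorescent dye · Evaluation – percent inhibition of ATP-evoked calcium rise, normalized to controls · Controls – ATP wells versus no-ATP DMSO wells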
OX1R HTRF conf: OX1R (human) antagonism, HTRF confirmed. shares compounds with OX1R antag-2. OX1R-expressing cells, HTRF antagonist assay. inhibition, % at 6.6 µM. hit rate 49% among 1,800; in the data active = inhibition above about 55%;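 note: CHO cells expressing OX1R stimulated with orexin A at about EC80; 0% = agonist challenge alone and 100% = reference antagonist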
CHO-K1 HTRF cnt: signal in parental CHO-K1 cells, OX1R antagonist counter-screen | HTRF counterscreen | hit rate 48% among 1,800 | inhibition, % at 6.6 µM | shares compounds with OX1R antag-2; in the data active = inhibition above about 17%;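 note: 0% = agonist challenge with vehicle and 100% = vehicle alone without agonist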
Active calls of the source: *; · = no result given; + = active, no number; ! = repeats disagree. In the library only some 4.6% were active in any assay of this set; here they are far more common.

SMILES	OX1R antag-1	GPR7 antag	TAAR1 antag	OX1R antag-2	TAAR1 agonist	CHO parental Ca	OX1R HTRF conf	CHO-K1 HTRF cnt
O=C(CSc1nnnn1-c1ccccc1)N1CCc2ccccc2C1	-10	-8	13	19	3	-21	·	·
Cc1cccc2c(Cl)cc(=O)[nH]c12	·	-14	-6	·	7	·	·	·
Cc1cccc(-n2nc(CC#N)c(C#N)c2N)c1	-13	-9	7	7	0	-4	·	·
CC(=O)NCCNC(=O)c1ccc2c(c1)S(=O)(=O)c1ccccc1C2=O	-32	-18	6	86*	4	-11	54	85*
CCOn1c(=O)c(-c2ccc(OC)c(OC)c2)[n+]([O-])c2ccccc21	3	-9	4	103*	0	4	40	37*
O=C(CSc1nnc(-c2c[nH]c3ccccc23)o1)c1ccc(-c2ccccc2)cc1	0	-6	29	25	2	0	·	·
CSc1nsc(SC)c1C(=O)N1CCN(S(=O)(=O)c2ccc(C)cc2)C1C (centres undefined)	-39	-1	47	30	9	-33	·	·
C=C(C)CN(CC)C(=O)c1ccc(OC2CCN(S(=O)(=O)N(C)C)CC2)cc1	-13	11	2	11	16	-5	·	·
Cc1cc(C)c[n+](-c2nc3ccccc3nc2C(=C=[N-])C#N)c1	3	-9	-2	84*!	1	0	32	33*
COc1ccc(Cl)cc1-c1noc([C@@H]2O[C@H](CO)[C@H](O)[C@H](O)[C@H]2O)n1	·	·	-3	·	1	·	·	·
Cn1nc(-c2ccccn2)nc2c(=O)n(C)c(=O)nc1-2	-1	-29	-14	+	7	-13	91*	98*
COc1ccc(-n2nc([N+](=O)[O-])c(=NCCc3ccc(OC)c(OC)c3)n2O)cc1	-9	-2	-20	84*	5	1	46	54*
Cn1nnc(NC(=O)c2ccc([N+](=O)[O-])cc2Cl)n1	16	-14	5	94*	4	15	66*	53*
COc1ccc(CCn2c(=N)c(S(=O)(=O)c3ccccc3)cc3c(=O)n4ccccc4nc32)cc1	-14	2	-10	8	2	-6	·	·
COc1cccc(NC(=O)Nc2ccc3c(c2)nnn3C)c1	-8	-16	4	30	4	-7	·	·
COC(=O)c1cc(C(=O)Nc2nnc(CC(C)C)s2)cc([N+](=O)[O-])c1	-2	-6	-14	22	1	-1	·	·
CCn1cc(C(=O)NCCCN2CCC(C)CC2)c(=O)c2cc(S(=O)(=O)N(C)C3CCCCC3)ccc21	-36	2	-34	11	2	-19	·	·
O=c1c2ccccc2nc2n1C(CSCc1ccc(Cl)cc1)CS2 (centres undefined)	6	3	-2	46	13	6	·	·
O=C(Cn1nc(-c2ccc(Cl)cc2)ccc1=O)NCc1ccc2c(c1)OCO2	-36	10	-19	29	-2	-4	·	·
Cc1ccc(C)c(N(CC(=O)NC(C)(C)C)C(=O)CNC(=O)c2cccs2)c1	-26	-3	2	115*	7	-15	14	3
O=C(NCCCc1ccccc1)c1ccccc1	-21	-3	-4	12	22	-18	·	·
CCN(CC)c1ccc(/C=N/NC(=O)c2ccoc2C)c(O)c1	4	2	-7	85*	5	-22	91*	14
COc1ccc(C(=O)NNC(=O)c2ccc3ccccc3c2)cc1	·	·	8	·	1	·	·	·
CCN(CC(=O)Nc1c(F)cccc1F)C(=O)C1CC(=O)N(CCc2ccccc2)C1 (centres undefined)	-14	·	-10	14	2	-18	·	·
O=C(c1ccccc1Cl)N1CCN(C(=O)C2CCCO2)CC1 (centres undefined)	·	·	0	·	1	·	·	·
SMILES	OX1R antag-1	GPR7 antag	TAAR1 antag	OX1R antag-2	TAAR1 agonist	CHO parental Ca	OX1R HTRF conf	CHO-K1 HTRF cnt
COC(=O)c1c(NC(=O)c2ccccc2)sc(C(N)=O)c1C	-2	-6	-3	95*	1	-1	32	-1
CCC(=O)OCCNc1cc(SCCC(=O)OC)c2nonc2c1[N+](=O)[O-]	-20	-4	-8	84*	1	-2	59*	78*
CN1C(=O)/C(=C2\SC(=S)N(C(CCC(=O)O)C(=O)O)C2=O)c2ccccc21 (centres undefined)	-15	-5	-5	142*	6	0	57*	102*
COc1cccc(/C=C2/SC(=O)N(C)C2=O)c1OCc1ccc(C(=O)O)cc1	-6	-16	-8	102*	5	-11	32	35*
CCC(=O)OCCNc1cc(Sc2nccn2C)c2nonc2c1[N+](=O)[O-]	34	8	24	122*	-1	30	63*	90*
CN(CCc1ccccn1)C(=S)Nc1ccc(Cl)c(Cl)c1	-28	-2	0	24	31	-29	·	·
CC(=O)Nc1ccc(S(=O)(=O)NNC(=O)c2ccc([N+](=O)[O-])cc2)cc1	-15	-9	-6	19	-1	-9	·	·
O=C(NC(=S)Nc1cccc2cccnc12)c1cccs1	24	-7	33	95*	5	-24	93*	7
CCn1c2ccccc2c2cc(NC(=O)c3cc(C)on3)ccc21	16	-5	-32	88*	6	-2	64*	7
Cc1c(C(=O)N2CCOCC2)c(S(=O)(=O)Nc2ccccc2F)c(C)n1C	-9	-2	-13	6	0	-3	·	·
CCCCNc1c(CCc2ccccc2)nc2nc(C)cc(C)n12	·	·	-5	·	-1	·	·	·
Nc1c(Cl)ncnc1N/N=C/c1cccnc1	-11	-12	-21	84*	1	0	24	31*
O=C(NNc1c2ccccc2nc2ccccc12)c1ccc(O)cc1O	0	-1	61*	102*	15	-11	84*	20*
COC(=O)[C@H]1C[C@@H]1[C@H](NS(=O)(=O)c1ccc2ccccc2c1)c1ccccc1	-6	-8	7	79*	9	-32	36	3
CN(C)CCC1CCN(c2cc(C#N)c(C#N)cc2[N+](=O)[O-])CC1	-11	-11	-13	118*	1	-16	53	54*
CNc1nc(N2CCc3ccccc32)ncc1F	4	-3	-1	89*	2	-11	83*	2
CCN1CCN(c2ccc(S(=O)(=O)N(CC)CC)cc2[N+](=O)[O-])CC1	-23	-10	-16	39	5	-13	·	·

Source: PubChem
